This is an account of results in ChEMBL document CHEMBL1268957, “Indapamide-like benzenesulfonamides as inhibitors of carbonic anhydrases I, II, VII, and XIII” (Bioorg Med Chem, 2010).

In general, Kd refers to the concentration at which binding is half-saturated.

Experiment [1] addresses T1, Carbonic anhydrase 1 (Homo sapiens, UniProt P00915). The experiment is described as follows: Binding affinity to human recombinant carbonic anhydrase 1 by thermal shift assay.
Experiment [2] deals with T2, Carbonic anhydrase 2 (Homo sapiens, UniProt P00918). The experiment is described as follows: Binding affinity to human recombinant carbonic anhydrase 2 by thermal shift assay.
Experiment [3] deals with T3, Carbonic anhydrase 7 (Homo sapiens, UniProt P43166). The experiment is described as follows: Binding affinity to human recombinant carbonic anhydrase 7 by thermal shift assay.
In experiment [4] the target is T4, Carbonic anhydrase 13 (Homo sapiens, UniProt Q8N1Q1). The experiment is described as follows: Binding affinity to human recombinant carbonic anhydrase 13 by thermal shift assay.
Experiment [5] deals with T1, Carbonic anhydrase 1. The experiment is described as follows: Binding affinity to human recombinant carbonic anhydrase 1 by isothermal titration calorimetry assay. An outline of the steps: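 Isothermal titration calorimetry of ligand binding to recombinant hCA at 37 °C in phosphate buffer with 50 mM NaCl, pH 7.0, final DMSO 0.5–2%. Heats of injection integrated against molar ratio to give the dissociation constant.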
A general note: Isothermal titration calorimetry measures the heat released or taken up as one component is titrated into another.

Experiment [6] concerns the target T3, Carbonic anhydrase 7. The experiment is described as follows: Binding affinity to human recombinant carbonic anhydrase 7 by isothermal titration calorimetry assay.
Experiment [7] has as its target T4, Carbonic anhydrase 13. The experiment is described as follows: Binding affinity to human recombinant carbonic anhydrase 13 by isothermal titration calorimetry assay.
Experiment [8] deals with T2, Carbonic anhydrase 2. The experiment is described as follows: Binding affinity to human recombinant carbonic anhydrase 2 by isothermal titration calorimetry assay.

T1 sequence (P00915 whole entry): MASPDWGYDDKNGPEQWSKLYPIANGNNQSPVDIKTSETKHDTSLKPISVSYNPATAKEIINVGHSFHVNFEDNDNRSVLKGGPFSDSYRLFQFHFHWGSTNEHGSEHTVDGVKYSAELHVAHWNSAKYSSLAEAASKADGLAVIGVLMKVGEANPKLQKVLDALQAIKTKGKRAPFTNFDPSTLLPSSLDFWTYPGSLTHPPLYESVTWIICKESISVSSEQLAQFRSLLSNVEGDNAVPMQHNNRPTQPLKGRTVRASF
T3 sequence (P43166 whole entry): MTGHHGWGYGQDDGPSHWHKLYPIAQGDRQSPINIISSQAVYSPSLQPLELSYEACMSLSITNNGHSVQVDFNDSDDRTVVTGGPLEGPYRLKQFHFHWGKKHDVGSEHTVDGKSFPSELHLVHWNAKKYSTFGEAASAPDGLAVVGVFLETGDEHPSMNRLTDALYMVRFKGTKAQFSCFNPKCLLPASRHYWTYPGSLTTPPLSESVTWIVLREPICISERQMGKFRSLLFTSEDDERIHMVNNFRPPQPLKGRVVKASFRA
T4 sequence (Q8N1Q1 whole entry): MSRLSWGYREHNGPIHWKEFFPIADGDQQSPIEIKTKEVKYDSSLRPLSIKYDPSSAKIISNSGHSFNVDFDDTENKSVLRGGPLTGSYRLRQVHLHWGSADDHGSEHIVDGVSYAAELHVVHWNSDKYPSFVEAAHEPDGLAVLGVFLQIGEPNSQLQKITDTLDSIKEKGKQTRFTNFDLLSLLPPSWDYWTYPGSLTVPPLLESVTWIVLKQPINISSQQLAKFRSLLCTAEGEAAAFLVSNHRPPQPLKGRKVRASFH

Regarding `NS(=O)(=O)c1cc(C(=O)CSc2nc3cc4c(cc3[nH]2)OCCO4)ccc1Cl`, the Kd worked out at 3100 nM in experiment [1]; 20 nM in experiment [2]; 100 nM in experiment [3]; 100 nM in experiment [4]; 2200 nM in experiment [5]; 1100 nM in experiment [6]. Also, in experiment [7], the Kd turned out to be 300 nM.

Regarding `CC(C)Cc1nc2ccccc2n1CC(=O)c1ccc(Cl)c(S(N)(=O)=O)c1`, in experiment [2], the Kd is 400 nM.

Consider `NS(=O)(=O)c1cc(C(=O)Cn2c(CN3CCOCC3)nc3ccccc32)ccc1Cl`, for which the Kd in experiment [1] worked out at 40000 nM; in experiment [2] it was 4200 nM; in experiment [3] it was 10000 nM; in experiment [4], 12500 nM.

As for `NS(=O)(=O)c1cc(C(=O)CSc2nc3ccccc3[nH]2)ccc1Cl`, the Kd in experiment [1] came out at 1000 nM; in experiment [2] it was 100 nM; in experiment [3], 30 nM; in experiment [4] it was 200 nM; in experiment [5], 1300 nM; in experiment [8], 100 nM. Also, the Kd in experiment [6] and in experiment [7] was 100 nM in each case.

On to `NS(=O)(=O)c1cc(C(=O)CSc2nc3ccc(Br)cc3[nH]2)ccc1Cl`, for which the Kd in experiment [1] amounted to 1300 nM; in experiment [3], 100 nM; in experiment [4] it was 100 nM; in experiment [5] it was 1400 nM; in experiment [7], 200 nM.

On to `NS(=O)(=O)c1cc(C(=O)CSc2nc3c(cnc4ccccc43)[nH]2)ccc1Cl`, for which the results for the Kd in experiment [1], in experiment [3] and in experiment [4] were 1300 nM, 100 nM and 100 nM, respectively.

With `NS(=O)(=O)c1cc(C(=O)Cn2cnc3ccccc32)ccc1Cl`, the Kd in experiment [4] is 700 nM.

As to `NS(=O)(=O)c1cc(C(=O)Cn2c(CO)nc3ccccc32)ccc1Cl`, in experiment [4], the Kd amounted to 300 nM.
